Measurements taken from ChEMBL document CHEMBL1147539, “Synthesis and biological evaluation of novel, selective, nonsteroidal glucocorticoid receptor antagonists” (Bioorg Med Chem Lett, 2004).

How the values were obtained:
Glucocorticoid receptor [1] = molecular target: T1, Glucocorticoid receptor (Homo sapiens, UniProt P04150); assay: Effect on human Glucocorticoid receptor (GR) in a whole cell assay to measure functional cellular GR-antagonism (GRAF)
T1 sequence (P04150 whole entry): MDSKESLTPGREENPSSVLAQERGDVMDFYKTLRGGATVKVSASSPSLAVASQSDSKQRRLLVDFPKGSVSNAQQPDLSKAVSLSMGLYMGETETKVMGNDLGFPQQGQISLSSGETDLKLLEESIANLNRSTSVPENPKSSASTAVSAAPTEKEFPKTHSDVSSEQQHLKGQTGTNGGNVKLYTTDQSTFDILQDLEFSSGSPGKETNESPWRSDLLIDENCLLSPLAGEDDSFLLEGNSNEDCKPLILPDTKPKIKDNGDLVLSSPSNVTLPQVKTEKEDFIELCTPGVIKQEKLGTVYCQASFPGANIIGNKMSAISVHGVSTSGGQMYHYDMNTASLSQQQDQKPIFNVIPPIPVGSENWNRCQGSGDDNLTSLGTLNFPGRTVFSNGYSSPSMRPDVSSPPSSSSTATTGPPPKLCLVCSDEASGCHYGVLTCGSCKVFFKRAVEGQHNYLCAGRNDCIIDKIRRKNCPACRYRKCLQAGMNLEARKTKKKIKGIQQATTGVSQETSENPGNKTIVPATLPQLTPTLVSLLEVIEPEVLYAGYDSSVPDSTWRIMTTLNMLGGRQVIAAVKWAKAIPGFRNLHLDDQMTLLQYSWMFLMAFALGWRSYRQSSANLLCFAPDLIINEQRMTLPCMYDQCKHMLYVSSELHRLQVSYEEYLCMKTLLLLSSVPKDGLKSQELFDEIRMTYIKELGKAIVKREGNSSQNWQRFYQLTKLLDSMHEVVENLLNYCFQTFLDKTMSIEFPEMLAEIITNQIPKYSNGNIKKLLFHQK

Glucocorticoid receptor [2] = molecular target: T1, Glucocorticoid receptor; assay: Displacement of [3H]dexamethasone from human Glucocorticoid receptor (GR); Value ranges from 26-67 nM
Method in brief: (§1)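 Binding to human GR; IC50 reported as the geometric mean of two experiments (three for some values), each run in duplicate, with the range of the experiments given.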

[3] = molecular target: T2, Mineralocorticoid receptor (Homo sapiens, UniProt P08235); assay: Displacement of [3H]aldosterone from human Mineralocorticoid receptor
T2 sequence (P08235 whole entry): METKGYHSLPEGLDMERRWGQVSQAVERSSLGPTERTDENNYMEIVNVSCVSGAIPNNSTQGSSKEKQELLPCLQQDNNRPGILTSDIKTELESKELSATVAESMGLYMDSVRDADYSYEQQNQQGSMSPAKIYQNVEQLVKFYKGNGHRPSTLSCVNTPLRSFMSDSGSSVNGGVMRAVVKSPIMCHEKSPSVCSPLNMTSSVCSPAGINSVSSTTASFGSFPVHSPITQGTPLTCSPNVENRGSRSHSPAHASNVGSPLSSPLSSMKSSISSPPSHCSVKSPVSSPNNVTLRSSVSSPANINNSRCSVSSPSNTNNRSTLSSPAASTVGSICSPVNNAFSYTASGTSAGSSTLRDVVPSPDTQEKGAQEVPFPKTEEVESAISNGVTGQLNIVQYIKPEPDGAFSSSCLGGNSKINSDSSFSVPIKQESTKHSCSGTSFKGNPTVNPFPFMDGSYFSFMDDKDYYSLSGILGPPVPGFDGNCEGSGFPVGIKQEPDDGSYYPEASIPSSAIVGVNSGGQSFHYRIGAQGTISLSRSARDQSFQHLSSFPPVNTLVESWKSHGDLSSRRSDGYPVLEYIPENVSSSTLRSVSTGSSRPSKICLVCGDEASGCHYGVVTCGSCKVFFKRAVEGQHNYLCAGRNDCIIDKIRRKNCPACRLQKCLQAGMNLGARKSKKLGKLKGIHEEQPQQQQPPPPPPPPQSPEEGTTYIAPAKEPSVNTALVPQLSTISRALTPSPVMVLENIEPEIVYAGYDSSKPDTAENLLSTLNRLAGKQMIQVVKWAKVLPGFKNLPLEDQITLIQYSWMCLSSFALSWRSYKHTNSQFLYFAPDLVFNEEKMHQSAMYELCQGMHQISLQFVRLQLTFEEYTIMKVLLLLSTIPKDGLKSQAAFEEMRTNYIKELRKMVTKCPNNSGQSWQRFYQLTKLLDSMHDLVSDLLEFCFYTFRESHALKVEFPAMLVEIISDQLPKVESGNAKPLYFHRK
Method in brief: (§2)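 Human steroid receptor (PR, MR, AR, ERα) binding measured by radioligand displacement, with IC50s determined in duplicate. Values without a range come from a single experiment, and values with a range are geometric means of repeat experiments.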

Estrogen receptor = molecular target: T3, Estrogen receptor (Homo sapiens, UniProt P03372); assay: Displacement of [3H]estradiol from human estrogen receptor alpha; method in brief: as §2
T3 sequence (P03372 whole entry): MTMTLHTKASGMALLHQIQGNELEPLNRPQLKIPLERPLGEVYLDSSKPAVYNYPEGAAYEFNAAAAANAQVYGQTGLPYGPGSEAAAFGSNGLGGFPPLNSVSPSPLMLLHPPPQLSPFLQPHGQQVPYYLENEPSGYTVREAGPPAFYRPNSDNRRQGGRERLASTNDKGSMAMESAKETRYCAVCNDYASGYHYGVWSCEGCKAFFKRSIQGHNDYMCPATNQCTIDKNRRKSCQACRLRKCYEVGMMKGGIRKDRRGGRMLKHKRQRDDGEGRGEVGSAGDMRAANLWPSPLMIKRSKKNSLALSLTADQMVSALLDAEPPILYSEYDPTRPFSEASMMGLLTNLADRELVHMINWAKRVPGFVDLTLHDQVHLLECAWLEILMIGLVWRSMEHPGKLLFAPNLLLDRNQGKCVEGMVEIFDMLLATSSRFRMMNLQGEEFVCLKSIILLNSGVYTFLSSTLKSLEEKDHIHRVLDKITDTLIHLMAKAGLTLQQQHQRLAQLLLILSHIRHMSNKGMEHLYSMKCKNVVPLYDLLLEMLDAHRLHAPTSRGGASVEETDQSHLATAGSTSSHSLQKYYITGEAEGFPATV

Glucocorticoid receptor [4] = molecular target: T1, Glucocorticoid receptor; assay: Displacement of [3H]dexamethasone from human Glucocorticoid receptor (GR); Value ranges from 3-3 nM
Androgen receptor = molecular target: T4, Androgen receptor (Homo sapiens, UniProt P10275); assay: Displacement of [3H]mibolerone from human Androgen receptor
T4 sequence (P10275 whole entry): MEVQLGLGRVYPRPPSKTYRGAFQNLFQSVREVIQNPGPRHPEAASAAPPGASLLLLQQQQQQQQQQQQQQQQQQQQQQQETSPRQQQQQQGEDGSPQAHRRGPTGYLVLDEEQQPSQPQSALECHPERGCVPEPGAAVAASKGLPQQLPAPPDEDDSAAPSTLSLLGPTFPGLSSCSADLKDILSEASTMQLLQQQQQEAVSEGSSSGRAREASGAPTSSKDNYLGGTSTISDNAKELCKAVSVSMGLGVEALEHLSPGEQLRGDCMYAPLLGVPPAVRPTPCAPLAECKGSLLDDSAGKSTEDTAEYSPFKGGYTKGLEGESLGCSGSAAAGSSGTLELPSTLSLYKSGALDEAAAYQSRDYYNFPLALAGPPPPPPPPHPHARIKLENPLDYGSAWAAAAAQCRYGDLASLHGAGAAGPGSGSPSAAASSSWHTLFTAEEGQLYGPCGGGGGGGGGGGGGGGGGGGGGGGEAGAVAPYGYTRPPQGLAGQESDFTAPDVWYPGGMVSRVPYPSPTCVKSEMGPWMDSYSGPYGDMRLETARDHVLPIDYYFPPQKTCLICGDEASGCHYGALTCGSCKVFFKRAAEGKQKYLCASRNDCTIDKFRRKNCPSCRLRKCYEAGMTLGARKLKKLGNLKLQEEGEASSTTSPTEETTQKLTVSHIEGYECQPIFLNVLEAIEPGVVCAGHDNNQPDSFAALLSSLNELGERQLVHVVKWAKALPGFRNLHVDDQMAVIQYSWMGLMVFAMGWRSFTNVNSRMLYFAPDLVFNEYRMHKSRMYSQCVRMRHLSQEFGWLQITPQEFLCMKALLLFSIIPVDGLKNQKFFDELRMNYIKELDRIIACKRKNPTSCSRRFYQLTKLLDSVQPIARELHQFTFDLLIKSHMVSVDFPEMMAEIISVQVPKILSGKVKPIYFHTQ

Glucocorticoid receptor [5] = molecular target: T1, Glucocorticoid receptor
Glucocorticoid receptor [6] = molecular target: T1, Glucocorticoid receptor; assay: Displacement of [3H]dexamethasone from human Glucocorticoid receptor (GR); Value ranges from 44-53 nM
Glucocorticoid receptor [7] = molecular target: T1, Glucocorticoid receptor; remark: listed apart in the source
Glucocorticoid receptor [8] = molecular target: T1, Glucocorticoid receptor; assay: Displacement of [3H]dexamethasone from human Glucocorticoid receptor (GR); Value ranges from 379-840 nM; method in brief: as §1
Glucocorticoid receptor [9] = molecular target: T1, Glucocorticoid receptor; assay: Displacement of [3H]dexamethasone from human Glucocorticoid receptor (GR); Value ranges from 106-131 nM
Glucocorticoid receptor [10] = molecular target: T1, Glucocorticoid receptor; assay: Displacement of [3H]dexamethasone from human Glucocorticoid receptor (GR); Value ranges from 559-1423 nM; method in brief: as §1
Glucocorticoid receptor [11] = molecular target: T1, Glucocorticoid receptor; assay: Effect on functional cellular GR-antagonism (GRAF) in human Glucocorticoid receptor (GR) expressing cells
Method in brief: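 Whole-cell functional GR antagonism measured in a genetically engineered mammalian cell line expressing GR; IC50 determined from 12-concentration compound curves.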

Glucocorticoid receptor [12] = molecular target: T1, Glucocorticoid receptor; assay: Displacement of [3H]dexamethasone from human Glucocorticoid receptor (GR); Value ranges from 28-34 nM
Glucocorticoid receptor [13] = molecular target: T1, Glucocorticoid receptor; assay: Displacement of [3H]dexamethasone from human Glucocorticoid receptor (GR); Value ranges from 9-12 nM
Glucocorticoid receptor [14] = molecular target: T1, Glucocorticoid receptor; remark: listed apart in the source
Glucocorticoid receptor [15] = molecular target: T1, Glucocorticoid receptor; assay: Displacement of [3H]dexamethasone from human Glucocorticoid receptor (GR); Value ranges from 215-217 nM; method in brief: as §1
Glucocorticoid receptor [16] = molecular target: T1, Glucocorticoid receptor; assay: Displacement of [3H]dexamethasone from human Glucocorticoid receptor (GR); Value ranges from 1273-2947 nM; method in brief: as §1
Glucocorticoid receptor [17] = molecular target: T1, Glucocorticoid receptor; assay: Displacement of [3H]dexamethasone from human Glucocorticoid receptor (GR); Value ranges from 39-94 nM
Glucocorticoid receptor [18] = molecular target: T1, Glucocorticoid receptor; assay: Displacement of [3H]dexamethasone from human Glucocorticoid receptor (GR); Value ranges from 150-220 nM; method in brief: as §1
Glucocorticoid receptor [19] = molecular target: T1, Glucocorticoid receptor; assay: Displacement of [3H]dexamethasone from human Glucocorticoid receptor (GR); Value ranges from 681-974 nM; method in brief: as §1
Glucocorticoid receptor [20] = molecular target: T1, Glucocorticoid receptor; assay: Displacement of [3H]dexamethasone from human Glucocorticoid receptor (GR); Value ranges from 2-2 nM
Glucocorticoid receptor [21] = molecular target: T1, Glucocorticoid receptor; assay: Displacement of [3H]dexamethasone from human Glucocorticoid receptor (GR); Value ranges from 949-1169 nM; method in brief: as §1

## COc1cccc2c1-c1ccc(NS(=O)(=O)N(C)C)cc1C(c1ccccc1)O2 (stereo not drawn)
Glucocorticoid receptor [1]
  IC50: 121 nM
Glucocorticoid receptor [2]
  IC50: 41 nM

## COc1cccc2c1-c1ccc(NS(C)(=O)=O)cc1C(c1cccc(Cl)c1)O2 (stereo not drawn)
[3]
  IC50: 2150 nM
Glucocorticoid receptor [1]
  IC50: 147 nM
Estrogen receptor
  IC50: > 10000 nM
Glucocorticoid receptor [4]
  IC50: 3 nM
Androgen receptor
  IC50: > 10000 nM

## COc1cccc2c1-c1ccc(NCc3ccccc3)cc1C(c1ccccc1)O2 (stereo not drawn)
Glucocorticoid receptor [5]
  IC50: 910 nM
Glucocorticoid receptor [1]
  IC50: 402 nM

## COc1cccc2c1-c1ccc(NS(C)(=O)=O)cc1C(c1cccc(Oc3ccccc3)c1)O2 (stereo not drawn)
Glucocorticoid receptor [1]
  IC50: 434 nM
Glucocorticoid receptor [6]
  IC50: 48 nM

## CCOc1ccc(CC2Oc3cccc(OC)c3-c3ccc(NS(C)(=O)=O)cc32)cc1 (stereo not drawn)
Glucocorticoid receptor [7]
  IC50: 548 nM

## CCNc1ccc2c(c1)C(c1ccccc1)Oc1cccc(OC)c1-2 (stereo not drawn)
Glucocorticoid receptor [1]
  IC50: 382 nM
Glucocorticoid receptor [8]
  IC50: 564 nM

## COc1cccc2c1-c1ccc(NC(C)=O)cc1C(c1ccccc1)O2 (stereo not drawn)
Glucocorticoid receptor [1]
  IC50: 69 nM
Glucocorticoid receptor [9]
  IC50: 117 nM

## CS(=O)(=O)Nc1ccc2c(c1)C(c1ccccc1)Oc1cccc(O)c1-2 (stereo not drawn)
Glucocorticoid receptor [10]
  IC50: 892 nM
Glucocorticoid receptor [11]
  IC50: 1810 nM

## CCOC(=O)c1cccc(C2Oc3cccc(OC)c3-c3ccc(NS(C)(=O)=O)cc32)c1 (stereo not drawn)
Glucocorticoid receptor [12]
  IC50: 31 nM
Glucocorticoid receptor [1]
  IC50: 296 nM

## COc1cccc2c1-c1ccc(NS(C)(=O)=O)cc1C(c1ccc(Cl)cc1)O2 (stereo not drawn)
Glucocorticoid receptor [1]
  IC50: 129 nM
Glucocorticoid receptor [13]
  IC50: 10 nM

## CS(=O)(=O)Nc1ccc2c(c1)C(c1ccccc1)Oc1cccc(-c3cccs3)c1-2 (stereo not drawn)
Glucocorticoid receptor [14]
  IC50: 656 nM

## COc1cccc2c1-c1ccc(NS(C)(=O)=O)cc1C(c1cccc(O)c1)O2 (stereo not drawn)
Glucocorticoid receptor [15]
  IC50: 216 nM

## COc1cccc2c1-c1ccc(N)cc1C(c1ccccc1)O2 (stereo not drawn)
Glucocorticoid receptor [1]
  IC50: 2020 nM
Glucocorticoid receptor [16]
  IC50: 1940 nM

## CCOC(=O)c1ccc(C2Oc3cccc(OC)c3-c3ccc(NS(C)(=O)=O)cc32)cc1 (stereo not drawn)
Glucocorticoid receptor [1]
  IC50: 388 nM
Glucocorticoid receptor [17]
  IC50: 61 nM

## CS(=O)(=O)Nc1ccc2c(c1)C(c1ccccc1)Oc1cccc(CO)c1-2 (stereo not drawn)
Glucocorticoid receptor [18]
  IC50: 180 nM

## COc1ccccc1C1Oc2cccc(OC)c2-c2ccc(NS(C)(=O)=O)cc21 (stereo not drawn)
Glucocorticoid receptor [1]
  IC50: 665 nM
Glucocorticoid receptor [19]
  IC50: 812 nM

## CS(=O)(=O)Nc1ccc2c(c1)C(c1ccccc1)Oc1cccc(OC(F)F)c1-2 (stereo not drawn)
[3]
  IC50: 162 nM
Glucocorticoid receptor [1]
  IC50: 57 nM
Estrogen receptor
  IC50: > 10000 nM
Glucocorticoid receptor [20]
  IC50: 2 nM
Androgen receptor
  IC50: 8730 nM

## COc1cccc2c1-c1ccc(N(C)S(C)(=O)=O)cc1C(c1ccccc1)O2 (stereo not drawn)
Glucocorticoid receptor [1]
  IC50: 210 nM
Glucocorticoid receptor [21]
  IC50: 1050 nM
